Test results published in publication PMC2193282 (The Journal of Experimental Medicine, 2000).

Tested on: epidermal Langerhans cells
Experiment: Langerhans cell migration assay
Assay type: in vivo, BALB/c mice
Conditions: 24 h after topical application of 0.5% DNFB on ear (Fig. 5 A)
Procedure, shortened: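 Ears were harvested 24 h later. Epidermal sheets were separated (0.5 M ammonium thiocyanate, 20 min, 37°C), acetone-fixed and stained with FITC anti-IA mAb 2G9. IA+ cells were counted at ×400 in 10 fields/sample; 5–15 mice/group.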

O=[N+]([O-])c1ccc(F)c([N+](=O)[O-])c1 [DNFB, dinitrofluorobenzene]
reduction of epidermal Langerhans cell density: ~35%
